Measurements as given in ChEMBL document CHEMBL1129492, “Structure-activity relationships among 2-substituted 5,6-dichloro-, 4,6-dichloro-, and 4,5-dichloro-1-[(2-hydroxyethoxy) methyl]- and -1-[(1,3-dihydroxy-2-propoxy) methyl]benzimidazoles” (J Med Chem, 1996).

Tests used:
KB [1] = test: Inhibitory activity of compound against KB cell growth [>-indicates IC50/IC90 was not reached at the noted (highest) concentration tested]; format: functional, cell-based; details: Homo sapiens
Summary of the method: (§1)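 KB cells plated at 3000-5000 cells/well and held overnight at 37 °C. Compound added in quadruplicate at six to eight concentrations, then 48 h at 37 °C in CO₂ (about two population doublings). Cells fixed with 95% ethanol, stained with 0.1% crystal violet, dye eluted with acidified ethanol and read at 570 nm. IC50 from regression.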

Human alphaherpesvirus 1 = test: Antiviral activity against herpes simplex virus type 1 (HSV-1) in an ELISA assay; format: functional, organism-based
Summary of the method: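 BSC-1 cells (10 000/well, MEM(E) + 10% calf serum) incubated overnight at 37 °C, then given drug in quadruplicate with HSV-1 at 100 PFU/well. After 3 days at 37 °C, plates were blocked and probed with HRP-conjugated rabbit anti-HSV-1 antibody and developed with tetramethylbenzidine. Absorbance was read at 450 and 570 nm. Percent reduction was taken versus virus without drug.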

HFF = test: Visual cytotoxicity of compound on HFF cells at time of HCMV plaque enumeration; format: functional, cell-based; details: Homo sapiens
Summary of the method: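 Stationary, uninfected HFF cells in the HCMV plaque assay were scored microscopically for cytotoxicity when plaques were enumerated, after 7 days at 37 °C.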

Human betaherpesvirus 5 [2] = test: Antiviral activity against human cytomegalovirus (HCM virus) in plaque assay; format: functional, organism-based
Summary of the method: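 HCMV Towne strain (plaque-purified P_O) at ca. 100 PFU/cm² on HFF cell sheets. After adsorption, compound in growth medium was added to duplicate wells at four to eight concentrations. Incubated 7 days at 37 °C, then crystal violet staining and microscopic plaque counts. Percent plaque reduction versus no drug; IC50 from regression lines.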

KB [3] = test: Inhibitory activity of compound against KB cell growth; format: functional, cell-based; details: Homo sapiens; summary of the method: as §1
Human betaherpesvirus 5 [4] = test: Antiviral activity of compound against HCM virus in yield reduction experiments; format: functional
Summary of the method: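 HFF cells infected with HCMV (Towne) at moi 0.5-1 PFU/cell, then given compound serially diluted 1:3 (100 to 0.14 µM) in duplicate. After 7 days at 37 °C, one freeze-thaw cycle. Progeny virus was titered by 1:3 serial dilution on fresh HFF monolayers with plaque counting. IC90 reported.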

Human betaherpesvirus 5 [5] = test: Antiviral activity of compound against HCMvirus in yield reduction experiments; format: functional
Summary of the method: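 HCMV Towne strain (plaque-purified isolate P_O) grown on HFF cells in 96-well dishes, infected at moi 0.5-1 PFU/cell. After adsorption, compound added in 1:3 serial dilutions from 100 to 0.14 µM, in duplicate. 7 days at 37 °C, then one freeze-thaw. Progeny titred by plaque count on fresh HFF monolayers.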

SMILES	IC50 (KB [1]) [µM]	IC50 (Human alphaherpesvirus 1) [µM]	IC50 (HFF) [µM]	IC50 (Human betaherpesvirus 5 [2]) [µM]	IC50 (KB [3]) [µM]	IC90 (Human betaherpesvirus 5 [4]) [µM]	IC90 (Human betaherpesvirus 5 [5]) [nM]
Nc1nc2c(Cl)c(Cl)ccc2n1COC(CO)CO	> 100	> 100	> 100	> 100	–	–	–
OCC(CO)OCn1c(SCc2ccccc2)nc2c(Cl)c(Cl)ccc21	60	55	32	35	–	–	–
CN(C)c1nc2c(Cl)cc(Cl)cc2n1COCCO	–	> 100	–	> 100	–	–	–
OCCOCn1c(SCc2ccccc2)nc2c(Cl)c(Cl)ccc21	–	> 100	32	30	35	–	–
OCC(CO)OCn1c(S)nc2cc(Cl)c(Cl)cc21	> 100	55	> 100	> 100	–	–	–
OCC(CO)OCn1cnc2c(Cl)c(Cl)ccc21	> 100	> 100	> 100	> 100	–	–	–
OCCOCn1c(SCc2ccccc2)nc2c(Cl)cc(Cl)cc21	–	> 100	32	50	> 100	–	–
OCCOCn1c(Br)nc2cc(Cl)c(Cl)cc21	–	> 100	> 100	> 100	> 100	–	–
OCC(CO)OCn1cnc2cc(Cl)c(Cl)cc21	> 100	> 100	> 100	> 100	–	–	–
CNc1nc2cc(Cl)c(Cl)cc2n1COC(CO)CO	> 100	> 100	> 100	> 100	–	–	–
OCCOCn1c(SCc2ccccc2)nc2cc(Cl)c(Cl)cc21	–	45	32	40	55	–	–
OCCOCn1cnc2c(Cl)c(Cl)ccc21	–	> 100	> 100	> 100	> 100	–	–
Nc1nc2c(Cl)cc(Cl)cc2n1COCCO	–	100	–	> 100	> 100	–	–
OCC(CO)OCn1c(Cl)nc2c(Cl)cc(Cl)cc21	–	–	> 100	> 100	–	–	–
OCC(CO)OCn1c(Br)nc2c(Cl)cc(Cl)cc21	> 100	–	161	136	–	50	–
Nc1nc2c(Cl)cc(Cl)cc2n1COC(CO)CO	–	–	100	> 100	–	–	–
OCCOCn1c(Cl)nc2cc(Cl)c(Cl)cc21	–	> 100	> 320	> 320	> 320	–	–
CNc1nc2cc(Cl)c(Cl)cc2n1COCCO	–	> 100	> 100	> 100	> 100	–	–
OCC(CO)OCn1c(Cl)nc2cc(Cl)c(Cl)cc21	> 100	> 100	> 100	> 100	–	–	–
CNc1nc2c(Cl)cc(Cl)cc2n1COCCO	–	> 100	> 100	> 100	> 100	–	–
CN(C)c1nc2cc(Cl)c(Cl)cc2n1COCCO	–	> 100	> 100	> 100	> 100	–	–
OC[C@H]1O[C@H](n2c(Br)nc3cc(Cl)c(Cl)cc32)[C@@H](O)[C@H]1O	> 100	–	–	–	–	–	200
OCCOCn1cnc2c(Cl)cc(Cl)cc21	–	> 100	> 100	> 100	> 100	–	–
CN(C)c1nc2c(Cl)cc(Cl)cc2n1COC(CO)CO	> 100	> 100	> 100	> 100	–	–	–

SMILES	IC50 (KB [1]) [µM]	IC50 (Human alphaherpesvirus 1) [µM]	IC50 (HFF) [µM]	IC50 (Human betaherpesvirus 5 [2]) [µM]	IC50 (KB [3]) [µM]	IC90 (Human betaherpesvirus 5 [4]) [µM]	IC90 (Human betaherpesvirus 5 [5]) [nM]
OCCOCn1c(Br)nc2c(Cl)c(Cl)ccc21	–	> 100	> 100	> 100	> 100	–	–
OCCOCn1c(Br)nc2c(Cl)cc(Cl)cc21	–	> 100	> 100	> 100	> 100	–	–
CN(C)c1nc2c(Cl)c(Cl)ccc2n1COC(CO)CO	> 100	> 100	> 100	> 100	–	–	–
CN(C)c1nc2cc(Cl)c(Cl)cc2n1COC(CO)CO	> 100	> 100	> 100	> 100	–	–	–
OCCOCn1c(Cl)nc2c(Cl)cc(Cl)cc21	–	> 100	–	> 100	–	–	–
Nc1nc2c(Cl)c(Cl)ccc2n1COCCO	–	> 100	> 100	> 100	> 100	–	–
OCCOCn1c(S)nc2c(Cl)c(Cl)ccc21	–	> 100	> 100	> 100	> 100	–	–
OC[C@H]1O[C@@H](n2c(Cl)nc3cc(Cl)c(Cl)cc32)[C@H](O)[C@@H]1O	–	–	–	–	–	–	1400
Nc1nc2cc(Cl)c(Cl)cc2n1COC(CO)CO	> 100	> 100	> 100	> 100	–	–	–
OCC(CO)OCn1c(S)nc2c(Cl)cc(Cl)cc21	> 100	> 100	> 100	> 100	–	–	–
OCCOCn1cnc2cc(Cl)c(Cl)cc21	–	> 100	> 100	> 100	> 100	–	–
OCCOCn1c(Cl)nc2c(Cl)c(Cl)ccc21	–	> 100	> 100	> 100	> 100	–	–
Nc1nc2c(ncn2COC(CO)CO)c(=O)[nH]1 [GANCICLOVIR]	> 100	–	> 100	–	–	1.6	–
CNc1nc2c(Cl)c(Cl)ccc2n1COCCO	–	> 100	> 100	> 100	> 100	–	–
OCC(CO)OCn1c(Cl)nc2c(Cl)c(Cl)ccc21	> 100	100	> 100	> 100	–	–	–
OCC(CO)OCn1c(Br)nc2c(Cl)c(Cl)ccc21	> 100	> 100	> 100	> 100	–	–	–
OCC(CO)OCn1c(S)nc2c(Cl)c(Cl)ccc21	> 100	> 100	> 100	> 100	–	–	–
OCCOCn1c(S)nc2cc(Cl)c(Cl)cc21	–	> 100	100	> 100	> 100	–	–
OCCOCn1c(S)nc2c(Cl)cc(Cl)cc21	–	> 100	> 100	> 100	> 100	–	–
CNc1nc2c(Cl)cc(Cl)cc2n1COC(CO)CO	–	–	100	> 100	–	–	–
Nc1nc2cc(Cl)c(Cl)cc2n1COCCO	–	> 100	> 100	> 100	> 100	–	–
CNc1nc2c(Cl)c(Cl)ccc2n1COC(CO)CO	> 100	> 100	> 100	> 100	–	–	–
OCC(CO)OCn1c(SCc2ccccc2)nc2cc(Cl)c(Cl)cc21	> 100	> 100	> 100	> 100	–	–	–
OCC(CO)OCn1c(Br)nc2cc(Cl)c(Cl)cc21	> 100	100	> 100	> 100	–	25	–
